pEC50, pIC50: −log10 of the molar value. Active and inactive are the calls of the source. The rule behind the calls is not given here.
Columns and labels:
[1] = molecular target: T1, Lysophosphatidic acid receptor 1 (Homo sapiens, UniProt Q92633); experiment: Agonist activity at LPA1 expressed in human chem1 cells assessed as intracellular calcium mobilization by FLIPR assay; type: functional, cell-based
How it was run: (§1)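 Chem-1 cells stably transfected with LPA1, LPA3 or LPA5, kept in DMEM/10% FBS; Fluo-4 NW loaded. Compound added as an eight-point fourfold serial dilution (top 10 μM), then incubated 10 min at 25 °C. Ca2+ flux read for 180 s on FLIPR, expressed as percentage activation.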

[2] = molecular target: T1, Lysophosphatidic acid receptor 1; experiment: Antagonist activity at LPA1 expressed in human chem1 cells assessed as effect on intracellular calcium mobilization by FLIPR assay; type: functional, cell-based
How it was run: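 LPA1-, LPA3- or LPA5-transfected Chem-1 cells, Fluo-4 NW loaded, preincubated 10 min at 25 °C with compound. Dilution series was eight-point, fourfold, top final concentration 10 μM. […] FLIPR Ca2+ signal read for 180 s, percentage inhibition calculated; 50% inhibition was taken as antagonism.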

[3] = molecular target: T2, Lysophosphatidic acid receptor 3 (Homo sapiens) (UniProt Q9UBY5); experiment: Agonist activity at LPA3 expressed in human chem1 cells assessed as intracellular calcium mobilization by FLIPR assay; type: functional, cell-based; how it was run: as §1
T2 sequence (whole entry): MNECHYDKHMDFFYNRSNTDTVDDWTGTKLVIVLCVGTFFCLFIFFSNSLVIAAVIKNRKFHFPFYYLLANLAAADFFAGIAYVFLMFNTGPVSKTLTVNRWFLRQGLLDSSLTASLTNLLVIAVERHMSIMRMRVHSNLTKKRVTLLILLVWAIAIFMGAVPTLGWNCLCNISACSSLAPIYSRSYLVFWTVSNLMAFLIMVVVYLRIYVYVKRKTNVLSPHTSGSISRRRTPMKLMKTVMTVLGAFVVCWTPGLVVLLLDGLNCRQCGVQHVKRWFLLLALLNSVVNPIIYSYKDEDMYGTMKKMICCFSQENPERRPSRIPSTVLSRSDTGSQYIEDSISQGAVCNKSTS

[4] = molecular target: Lysophosphatidic acid receptor 5 (Homo sapiens) (UniProt Q9H1C0); experiment: Agonist activity at LPA5 expressed in human chem1 cells assessed as intracellular calcium mobilization by FLIPR assay; type: functional, cell-based; how it was run: as §1
[5] = test system: PC-3; experiment: Antiproliferative activity against human PC3 cells after 96 hrs by SRB assay; type: functional, cell-based; settings: PC-3, 96 h
[6] = Antiproliferative activity against human WM164 cells after 48 hrs by SRB assay; type: functional, cell-based; settings: WM164, 48 h
How it was run: (§2)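 Melanoma lines and control fibroblasts grown at 37 °C, 5% CO2, then exposed to a wide concentration range for 48 h in round-bottom 96-well plates. Fixed with 10% TCA, stained with SRB, protein read at 560 nm. IC50 (50% growth inhibition versus untreated) obtained by nonlinear regression.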

[7] = test system: DU-145; experiment: Antiproliferative activity against human DU145 cells after 96 hrs by SRB assay; type: functional, cell-based; settings: DU-145, 96 h
How it was run: (§3)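 Prostate lines in RPMI1640/10% FBS; RH7777 in DMEM/10% FBS. Cells TCA-fixed, stained with 0.4% SRB, absorbance read at 540 nm. IC50 from nonlinear regression of % survival against concentration.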

[8] = test system: A-375; experiment: Antiproliferative activity against human A375 cells after 48 hrs by SRB assay; type: functional, cell-based; settings: A-375, 48 h; how it was run: as §2
[9] = Cytotoxicity against human fibroblasts after 48 hrs by SRB assay; type: cell-based; settings: Fibroblast; how it was run: as §2
[10] = test system: PPC-1; experiment: Antiproliferative activity against human PPC1 cells after 96 hrs by SRB assay; type: functional, cell-based; settings: PPC-1, 96 h; how it was run: as §3
[11] = test system: RH7777; experiment: Cytotoxicity against rat RH7777 cells after 96 hrs by SRB assay; type: cell-based; settings: RH7777, 96 h; how it was run: as §3
[12] = test system: RH7777; experiment: Selectivity ratio of IC50 for rat RH7777 cells to IC50 for human prostate cancer cells
How it was run: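 Ratio of RH7777 IC50 to the mean IC50 over four prostate lines (DU 145, PC-3, LNCaP, PPC-1). Prostate lines grown in RPMI1640/10% FBS and RH7777 in DMEM/10% FBS. Read by SRB (0.4%) at 540 nm; IC50 by nonlinear regression.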

[13] = test system: LNCaP; experiment: Antiproliferative activity against human LNCAP cells after 96 hrs by SRB assay; type: functional, cell-based; how it was run: as §3
[14] = Selectivity ratio of IC50 for human fibroblasts to IC50 for human melanoma cells; type: ADME; settings: human fibroblasts and human melanoma cells, read-out: Ratio IC50
[15] = Antiproliferative activity against mouse B16-F1 cells after 48 hrs by SRB assay; type: functional, cell-based; settings: B16-F1, 48 h; how it was run: as §2

T1 sequence (Q92633 whole entry): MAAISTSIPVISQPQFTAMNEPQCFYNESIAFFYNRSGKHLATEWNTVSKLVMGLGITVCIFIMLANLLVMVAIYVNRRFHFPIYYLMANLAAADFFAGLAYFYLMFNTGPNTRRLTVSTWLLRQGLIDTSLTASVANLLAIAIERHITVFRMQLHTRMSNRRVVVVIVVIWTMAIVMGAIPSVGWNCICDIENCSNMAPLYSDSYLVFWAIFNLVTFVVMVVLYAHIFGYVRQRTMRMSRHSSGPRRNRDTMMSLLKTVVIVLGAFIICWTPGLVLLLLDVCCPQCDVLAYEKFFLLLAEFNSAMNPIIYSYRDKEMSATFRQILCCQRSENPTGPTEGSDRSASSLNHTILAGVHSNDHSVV
Sequence of Lysophosphatidic acid receptor 5 (Homo sapiens) (Q9H1C0 whole entry): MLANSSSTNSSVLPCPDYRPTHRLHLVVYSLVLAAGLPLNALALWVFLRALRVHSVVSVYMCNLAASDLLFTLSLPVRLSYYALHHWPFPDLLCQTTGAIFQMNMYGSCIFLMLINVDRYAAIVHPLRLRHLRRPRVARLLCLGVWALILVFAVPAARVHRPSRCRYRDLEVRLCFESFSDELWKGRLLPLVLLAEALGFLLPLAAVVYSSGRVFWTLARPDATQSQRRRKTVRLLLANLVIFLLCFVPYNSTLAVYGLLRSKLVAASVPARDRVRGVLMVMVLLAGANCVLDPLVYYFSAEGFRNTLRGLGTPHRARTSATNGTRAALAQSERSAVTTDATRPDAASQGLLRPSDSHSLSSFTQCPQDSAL

SMILES | Activity [1] | pIC50 [2] | Activity [3] | Activity [4] | pIC50 [5] | pIC50 [7] | pIC50 [8] | pIC50 [13] | pEC50 [1] | pIC50 [6] | pIC50 [9] | pIC50 [10] | pIC50 [11] | Ratio IC50 [12] | selectivity ratio [14] | pIC50 [15]
Cc1noc(-c2ccc(CSCCC(=O)O)cc2)c1NC(=O)OC(C)c1ccccc1Cl (configuration not stated) | inactive | 7.34 | inactive | inactive | – | – | – | – | – | – | – | – | – | – | – | –
CCCCCCCCCCCCCCCCCCNC(=O)[C@@H]1CSC(c2cc(OC)c(OC)c(OC)c2)N1 (mixture of isomers) | – | – | – | – | 5.31 | 5.39 | 5.34 | 5.80 | – | 5.52 | 5.33 | 6.00 | 4.85 | 4.8 | 1 | 5.23
CC(=O)Nc1ccc(C2N[C@H](C(=O)Nc3ccc(-c4ccccc4)cc3)CS2)cc1 (mixture of isomers) | – | – | – | – | 5.12 | 5.30 | 5.21 | 5.46 | – | 5.39 | 4.48 | 5.54 | 5.02 | 2 | 6.3 | 5.24
CCCCCCCCCCCCCCCCNC(=O)[C@@H]1CSC(c2ccc(N(C)C)cc2)N1 (mixture of isomers) | – | – | – | – | 5.22 | 5.49 | 5.74 | 5.85 | – | 5.82 | 4.68 | 6.40 | 5.00 | 3.6 | 6.3 | 5.17
CCCCCCCCCCCCCCCCCCNC(=O)[C@@H]1CSC(c2ccc(OC)c(OC)c2)N1 (mixture of isomers) | – | – | – | – | 5.39 | 5.26 | 5.16 | 5.62 | – | 5.57 | 4.69 | 6.05 | 4.93 | 3.7 | 2.5 | 4.84
CCCCCCCCCCCCCCCCNC(=O)[C@@H]1CSC(c2ccccc2OC)N1 (mixture of isomers) | – | – | – | – | 5.13 | 5.19 | 5.52 | 5.44 | – | 5.62 | 5.14 | 5.77 | 4.76 | 3.6 | 2.2 | 5.37
CCCCCCCCCCCCCCCCNC(=O)[C@@H]1CSC(c2ccc(NC(C)=O)cc2)N1C(C)=O (mixture of isomers) | – | – | – | – | 5.05 | 4.83 | 4.90 | 4.97 | – | 4.69 | 4.24 | 5.17 | 4.89 | 1.3 | 3.6 | 4.82
CCCCCCCCCCCCCCCCNC[C@@H]1CSC(c2ccc(NC(C)=O)cc2)N1 (mixture of isomers) | – | – | – | – | 5.35 | 5.33 | 4.84 | 5.33 | – | 5.49 | 4.07 | 5.62 | 5.10 | 1.9 | 8.6 | 4.92
CCCCCCCC/C=C\CCCCCCCC(=O)OC[C@@H](O)COP(=O)(O)O [LYSOPHOSPHATIDIC ACID] | – | – | – | – | – | – | – | – | 7.51 | – | – | – | – | – | – | –

Further lines, with some results ahead:

Activity [1] | pIC50 [2] | Activity [3] | Activity [4] | pIC50 [5] | pIC50 [7] | pIC50 [8] | pIC50 [13] | pEC50 [1] | SMILES | pIC50 [6] | pIC50 [9] | pIC50 [10] | pIC50 [11] | Ratio IC50 [12] | selectivity ratio [14] | pIC50 [15]
– | – | – | – | 5.59 | 5.70 | 5.80 | 5.89 | – | CCCCCCCCC/C=C\CCCCCCCNC(=O)[C@@H]1CSC(c2ccc(OC)c(OC)c2)N1 (mixture of isomers) | 5.92 | 4.74 | 6.22 | 5.00 | 6.2 | 9 | 5.48
– | – | – | – | 5.70 | 5.82 | 5.85 | 6.10 | – | CCCCCCCCC/C=C/CCCCCCCNC(=O)[C@@H]1CSC(c2ccc(OC)c(OC)c2)N1 (mixture of isomers) | 5.96 | 4.79 | 6.52 | 5.03 | 8.2 | 8.6 | 5.49
– | – | – | – | 5.57 | 5.34 | 5.03 | 5.48 | – | CCCCCCCCCCCCCCCCNC(=O)[C@@H]1CSC(c2ccccc2NC(C)=O)N1 (mixture of isomers) | 5.41 | 4.56 | 5.82 | 4.88 | 4.4 | 3.9 | 5.10
– | – | – | – | 5.80 | 5.64 | 5.82 | 5.85 | – | CCCCCCCCCCCCCCCCNC(=O)[C@@H]1CSC(c2cccc(NC(C)=O)c2)N1 (mixture of isomers) | 5.96 | 5.20 | 6.30 | 5.31 | 3.4 | 3.9 | 5.66
– | – | – | – | 6.05 | 6.15 | 4.69 | 5.70 | – | CCCCCCCCCCCCCCCCNC(=O)[C@@H]1CSC(c2ccc(NC(=O)CCl)cc2)N1 (mixture of isomers) | 5.24 | 4.60 | 6.40 | 5.03 | 9.4 | 0.6 | 4.03
– | – | – | – | 5.92 | 6.05 | 5.74 | 6.22 | – | CCCCCCCCC/C=C/CCCCCCCNC(=O)[C@@H]1CSC(c2cc(OC)c(OC)c(OC)c2)N1 (mixture of isomers) | 5.96 | 5.40 | 6.52 | 5.17 | 9.1 | 2 | 5.49
– | – | – | – | 6.10 | 6.05 | 5.51 | 5.77 | – | CC(=O)Nc1ccc(C2N[C@H](C(=O)Nc3ccc4cc5ccccc5cc4c3)CS2)cc1 (mixture of isomers) | 5.85 | 4.87 | 6.15 | 5.59 | 2.5 | 4 | 5.25
– | – | – | – | 5.62 | 5.74 | 5.31 | 5.80 | – | CCCCCCCCC/C=C\CCCCCCCNC(=O)[C@@H]1CSC(c2ccccc2)N1 (mixture of isomers) | 5.62 | 4.94 | 6.00 | 5.08 | 4.9 | 2.6 | 5.22
– | – | – | – | 5.47 | 5.51 | 4.89 | 5.41 | – | CCCCCCCCCCCCCCCCNC[C@@H]1CSC(c2ccccc2)N1 (mixture of isomers) | 5.31 | 4.22 | 5.60 | 5.21 | 1.9 | 8 | 5.33
– | – | – | – | 5.82 | 5.92 | 5.62 | 6.15 | – | CCCCCCCCC/C=C\CCCCCCCNC(=O)[C@@H]1CSC(c2cc(OC)c(OC)c(OC)c2)N1 (mixture of isomers) | 5.89 | 5.32 | 6.30 | 5.08 | 8.6 | 1.7 | 5.33
